According to ChEMBL document CHEMBL2086311, “UDP made a highly promising stable, potent, and selective P2Y6-receptor agonist upon introduction of a boranophosphate moiety” (Bioorg Med Chem, 2012):
The source made the active and inactive calls. The calls are words filed in the database; no cut-off is given here.

What was measured:
[1] = Half life in KCl/HCl buffer by 31P-NMR analysis at pH 1.4; type: physicochemical
Procedure, shortened: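 Sodium salt dissolved in KCl/HCl buffer pH 1.4 containing D2O, held at 37 °C. 31P NMR spectra taken at 15 min, 1 h or 24 h intervals, about every 24 h in multi-day runs. Hydrolysis rate taken from change in integration of one starting-material phosphate signal over time, fit to a pseudo-first-order model.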

[2] = Half life in human serum by HPLC analysis; type: ADME, cell-free
Procedure, shortened: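 Compound (0.1 mg) incubated with human blood serum and RPMI-1640 medium at 37 °C for 0–24 h. Samples taken at 0.5–12 h intervals, heated to 80 °C for 30 min, treated with CM Sephadex and extracted with chloroform. Analysed by reverse-phase HPLC. Degradation from peak integration, corrected against a serum-free control given the same workup.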

P2Y purinoceptor 6 [3] = target: T1, P2Y purinoceptor 6 (Homo sapiens, UniProt Q15077); assay: Agonist activity at human P2Y6 receptor; type: functional
Procedure, shortened: (§1)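 Human P2Y6 receptor-GFP construct stably expressed in 1321N1 astrocytoma cells (no endogenous P2X/P2Y). Cells loaded with 2 µM fura-2/AM plus 0.02% pluronic acid in Na-HBS (pH 7.4), 30 min, 37 °C. Superfused at 37 °C with nucleotide, usually 10^-8 M to at least 10^-5 M. [Ca2+]i read as 340/380 nm excitation ratio, emission 510 nm. EC50 from concentration–response curves.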

P2Y purinoceptor 6 [4] = target: T1, P2Y purinoceptor 6; assay: Agonist activity at human GFP-tagged P2Y6 receptor expressed in human 1321N1 cells assessed as intracellular calcium mobilization by fura2/AM-based fluorescence spectrophotometry; type: functional, cell-based
Procedure, shortened: (§2)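 Human P2Y2, P2Y4 or P2Y6 receptors with GFP fusion, stably expressed in 1321N1 astrocytoma cells (no endogenous P2X/P2Y), selected with 0.5 mg/mL G418. Cells on coverslips at ~80% density were loaded with 2 µM fura 2/AM plus 0.02% pluronic acid in Na-HBS pH 7.4 for 30 min at 37 °C. Nucleotide was superfused at 37 °C, usually 10^-8 to ≥10^-5 M, sometimes to 10^-4 M. Read-out was 340/380 nm excitation ratio at 510 nm emission. Values are mean maximal amplitude ± SE.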

[5] = target: T2, Ectonucleotide pyrophosphatase/phosphodiesterase family member 1 (Homo sapiens, UniProt P22413); assay: Hydrolytic stability of the compound assessed as human NPP1-mediated hydrolysis measuring UMP formation after 2 hrs by HPLC analysis; type: ADME; parameters: scale not given: the % may be the effect or the level left
T2 sequence (P22413 whole entry): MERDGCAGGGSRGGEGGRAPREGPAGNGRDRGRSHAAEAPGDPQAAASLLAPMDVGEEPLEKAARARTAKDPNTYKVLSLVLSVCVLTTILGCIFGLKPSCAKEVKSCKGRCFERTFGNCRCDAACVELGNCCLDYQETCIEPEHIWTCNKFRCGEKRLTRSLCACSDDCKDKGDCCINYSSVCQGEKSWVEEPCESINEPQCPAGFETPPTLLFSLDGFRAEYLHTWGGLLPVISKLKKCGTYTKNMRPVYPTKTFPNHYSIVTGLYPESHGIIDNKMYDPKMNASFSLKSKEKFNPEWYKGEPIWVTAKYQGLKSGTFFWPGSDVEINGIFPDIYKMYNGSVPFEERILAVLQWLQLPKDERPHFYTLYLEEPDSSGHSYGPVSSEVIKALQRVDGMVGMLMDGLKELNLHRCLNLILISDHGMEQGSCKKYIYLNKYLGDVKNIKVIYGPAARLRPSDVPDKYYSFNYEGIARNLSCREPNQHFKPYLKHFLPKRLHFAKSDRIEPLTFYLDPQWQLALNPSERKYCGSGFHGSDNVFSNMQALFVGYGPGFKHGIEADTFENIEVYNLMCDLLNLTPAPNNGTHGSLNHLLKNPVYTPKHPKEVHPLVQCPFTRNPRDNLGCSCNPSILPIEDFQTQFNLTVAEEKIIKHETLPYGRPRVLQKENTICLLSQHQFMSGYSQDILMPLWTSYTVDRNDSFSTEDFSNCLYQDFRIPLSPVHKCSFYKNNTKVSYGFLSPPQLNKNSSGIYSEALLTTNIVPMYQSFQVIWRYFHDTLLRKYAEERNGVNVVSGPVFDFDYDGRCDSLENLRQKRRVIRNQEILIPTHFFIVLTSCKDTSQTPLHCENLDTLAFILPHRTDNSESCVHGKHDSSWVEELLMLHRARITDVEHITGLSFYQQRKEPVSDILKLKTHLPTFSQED
Procedure, shortened: (§3)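 Human NPP1 (56.15 µg) or NPP3 (57.78 µg) extract was pre-incubated 3 min at 37 °C in 1 mM CaCl2, 200 mM NaCl, 10 mM KCl, 100 mM Tris pH 8.5. Reaction was started with 4 mM compound stock and stopped after 2 h (NPP1) or 3 h (NPP3) in ice-cold 1 M perchloric acid, then neutralized with KOH. HPLC measured the nucleoside monophosphate peak area minus a no-enzyme acid control. Mean ± S.D. of two experiments.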

Serum [6] = assay: Drug metabolism in human serum assessed as nucleoside 5'-monophosphate formation incubated up to 24 hrs by HPLC analysis; type: ADME, cell-free
Procedure, shortened: (§4)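 Samples held 0.1 mg compound with human blood serum (180 µL) and RPMI-1640 (540 µL) at 37 °C for 0–24 h. At each time point they were heated to 80 °C for 30 min, treated with CM Sephadex, centrifuged and chloroform-extracted. Analysis was reverse-phase HPLC on peak integrals. Degradation was taken relative to a no-serum control carried through the same workup, and half-lives came from the time course.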

Serum [7] = assay: Drug metabolism in human serum assessed as nucleoside formation incubated up to 24 hrs by HPLC analysis; type: ADME, cell-free; procedure, shortened: as §4
[8] = Agonist activity at P2Y6 receptor in New Zealand White rabbit osteoclasts assessed as intracellular calcium mobilization by fura2-based microfluorimetric technique; type: functional, cell-based; details: Oryctolagus cuniculus
P2Y purinoceptor 4 = P2Y purinoceptor 4 (Homo sapiens, UniProt P51582); assay: Agonist activity at human GFP-tagged P2Y4 receptor expressed in human 1321N1 cells assessed as intracellular calcium mobilization up to 100 uM by fura2/AM-based fluorescence spectrophotometry; type: functional, cell-based; procedure, shortened: as §2
P2Y purinoceptor 6 [9] = target: T1, P2Y purinoceptor 6; assay: Ratio of UDP EC50 to compound EC50 for human GFP-tagged P2Y6 receptor; procedure, shortened: as §1
[10] = target: P2Y purinoceptor 2 (Homo sapiens) (UniProt P41231); assay: Agonist activity at human GFP-tagged P2Y2 receptor expressed in human 1321N1 cells assessed as intracellular calcium mobilization up to 100 uM by fura2/AM-based fluorescence spectrophotometry; type: functional, cell-based; procedure, shortened: as §2
[11] = target: T3, NPP3 (ectonucleotide pyrophosphatase/phosphodiesterase family member 3) (Homo sapiens, UniProt O14638); assay: Hydrolytic stability of the compound assessed as human NPP3-mediated hydrolysis after 3 hrs by HPLC analysis; type: ADME; details: human NPP3 enzyme, read-out: Activity; procedure, shortened: as §3
T3 sequence (O14638 whole entry): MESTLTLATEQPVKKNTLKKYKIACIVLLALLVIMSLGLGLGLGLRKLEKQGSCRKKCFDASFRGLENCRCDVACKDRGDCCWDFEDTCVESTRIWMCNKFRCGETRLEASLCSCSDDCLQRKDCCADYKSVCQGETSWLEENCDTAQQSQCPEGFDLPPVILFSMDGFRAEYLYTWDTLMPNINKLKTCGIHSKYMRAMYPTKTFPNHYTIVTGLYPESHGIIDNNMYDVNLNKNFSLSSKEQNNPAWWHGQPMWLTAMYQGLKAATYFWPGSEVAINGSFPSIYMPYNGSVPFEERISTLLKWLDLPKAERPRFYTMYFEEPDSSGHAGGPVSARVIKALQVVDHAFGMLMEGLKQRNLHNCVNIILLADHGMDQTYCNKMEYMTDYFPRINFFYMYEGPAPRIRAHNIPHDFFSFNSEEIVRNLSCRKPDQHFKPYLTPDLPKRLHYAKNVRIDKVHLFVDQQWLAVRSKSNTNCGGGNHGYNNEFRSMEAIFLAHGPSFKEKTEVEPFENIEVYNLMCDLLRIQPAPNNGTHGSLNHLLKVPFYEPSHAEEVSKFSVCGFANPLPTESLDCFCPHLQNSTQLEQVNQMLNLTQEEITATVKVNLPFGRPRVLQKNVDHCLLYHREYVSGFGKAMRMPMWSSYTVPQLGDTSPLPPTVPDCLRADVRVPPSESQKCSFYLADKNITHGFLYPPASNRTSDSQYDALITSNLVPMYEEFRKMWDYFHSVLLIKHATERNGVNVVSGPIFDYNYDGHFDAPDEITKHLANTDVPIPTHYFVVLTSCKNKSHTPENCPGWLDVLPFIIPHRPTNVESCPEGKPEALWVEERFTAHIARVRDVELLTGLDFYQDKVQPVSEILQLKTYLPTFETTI

[12] = target: T4, NPP1 (ectonucleotide pyrophosphatase/phosphodiesterase family member 1) (Homo sapiens, UniProt P22413); assay: Hydrolytic stability of the compound assessed as human NPP1-mediated hydrolysis after 2 hrs by HPLC analysis; type: ADME; details: human NPP1 enzyme, read-out: Activity
T4 sequence (P22413 whole entry): T2 sequence (P22413 whole entry)
Procedure, shortened: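 Human NPP1 extract (56.15 µg) pre-incubated 3 min at 37 °C in 1 mM CaCl2, 200 mM NaCl, 10 mM KCl, 100 mM Tris pH 8.5. Reaction started with 4 mM compound stock and stopped at 2 h in ice-cold 1 M perchloric acid, then neutralized with KOH. Reverse-phase HPLC. Nucleoside monophosphate peak area taken minus an acid-treated no-enzyme control. Mean of two experiments.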

[13] = target: T2, Ectonucleotide pyrophosphatase/phosphodiesterase family member 1; assay: Hydrolytic stability of the compound assessed as human NPP1-mediated hydrolysis measuring 5-OMe-UMP formation after 2 hrs by HPLC analysis; type: ADME; parameters: scale not given: the % may be the effect or the level left; procedure, shortened: as §3

T1 sequence (Q15077 whole entry, the tested form may be a part): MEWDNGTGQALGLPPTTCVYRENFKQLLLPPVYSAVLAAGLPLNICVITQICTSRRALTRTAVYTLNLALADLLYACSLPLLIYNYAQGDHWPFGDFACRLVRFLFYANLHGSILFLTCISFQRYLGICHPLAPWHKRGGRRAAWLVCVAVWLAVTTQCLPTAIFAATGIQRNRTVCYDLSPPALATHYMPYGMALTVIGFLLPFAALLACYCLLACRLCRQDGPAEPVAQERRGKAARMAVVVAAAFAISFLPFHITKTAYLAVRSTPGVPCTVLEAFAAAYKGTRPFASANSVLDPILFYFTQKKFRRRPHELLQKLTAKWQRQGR
Chain of P2Y purinoceptor 4 (P51582 whole entry): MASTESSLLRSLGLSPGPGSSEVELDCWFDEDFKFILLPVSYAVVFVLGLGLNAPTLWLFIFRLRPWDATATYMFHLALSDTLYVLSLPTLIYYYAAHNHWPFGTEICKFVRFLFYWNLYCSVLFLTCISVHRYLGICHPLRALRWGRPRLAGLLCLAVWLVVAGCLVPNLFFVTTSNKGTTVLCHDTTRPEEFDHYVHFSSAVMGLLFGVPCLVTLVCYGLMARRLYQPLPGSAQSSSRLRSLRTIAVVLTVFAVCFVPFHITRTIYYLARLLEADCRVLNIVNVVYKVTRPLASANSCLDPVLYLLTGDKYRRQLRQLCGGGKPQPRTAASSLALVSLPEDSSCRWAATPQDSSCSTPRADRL
Chain of P2Y purinoceptor 2 (Homo sapiens) (P41231 whole entry): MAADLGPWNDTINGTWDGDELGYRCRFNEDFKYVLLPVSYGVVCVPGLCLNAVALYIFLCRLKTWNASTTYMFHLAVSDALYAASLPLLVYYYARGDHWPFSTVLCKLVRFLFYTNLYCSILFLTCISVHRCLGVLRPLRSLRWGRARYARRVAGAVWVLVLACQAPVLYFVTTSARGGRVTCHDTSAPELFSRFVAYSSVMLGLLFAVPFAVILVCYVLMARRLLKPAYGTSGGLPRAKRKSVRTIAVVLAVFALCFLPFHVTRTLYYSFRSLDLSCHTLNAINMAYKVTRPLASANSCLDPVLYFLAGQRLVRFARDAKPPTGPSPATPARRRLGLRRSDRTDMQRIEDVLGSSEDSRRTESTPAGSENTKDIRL

Row | Compound | half-life [1] [min] | half-life [2] [min] | EC50 (P2Y purinoceptor 6 [4]) [nM] | Drug metabolism (Serum [6]) | Drug metabolism (Serum [7]) | Activity (P2Y purinoceptor 4) | Activity [10] | also measured
1 | B[P@@](=O)(OC[C@H]1O[C@@H](n2ccc(=O)[nH]c2=O)[C@H](O)[C@@H]1O)OP(=O)(O)O | 1010 | 1020 | – | – | – | – | – | –
2 | O=c1ccn([C@@H]2O[C@H](COP(=O)(O)OP(=O)(O)O)[C@@H](O)[C@H]2O)c(=O)[nH]1 [URIDINE_DIPHOSPHATE] | 17300 | 144 | 150 | Active | Active | – | – | EC50 (P2Y purinoceptor 6 [3]): 47 nM; Activity [5]: 50%; EC50 [8]: 500 nM
3 | BP(=O)(OC[C@H]1O[C@@H](n2cc(OC)c(=O)[nH]c2=O)[C@H](O)[C@@H]1O)OP(=O)(O)O (stereo partly drawn) | 1010 | – | – | – | – | – | – | –
4 | B[P@@](=O)(OC[C@H]1O[C@@H](n2cc(OC)c(=O)[nH]c2=O)[C@H](O)[C@@H]1O)OP(=O)(O)OP(=O)(O)OC[C@H]1O[C@@H](n2cc(OC)c(=O)[nH]c2=O)[C@H](O)[C@@H]1O | – | – | 60 | – | – | inactive | inactive | Ratio EC50 (P2Y purinoceptor 6 [9]): 2.5
5 | B[P@@](=O)(OC[C@H]1O[C@@H](n2cc(OC)c(=O)[nH]c2=O)[C@H](O)[C@@H]1O)OP(=O)(O)O | – | 1260 | 8 | Active | Active | – | – | metabolised at 3 h [11]: 28%; metabolised at 2 h [12]: 15%
6 | BP(=O)(OP(=O)(O)OC[C@H]1O[C@@H](n2cc(OC)c(=O)[nH]c2=O)[C@H](O)[C@@H]1O)OP(=O)(O)OC[C@H]1O[C@@H](n2cc(OC)c(=O)[nH]c2=O)[C@H](O)[C@@H]1O | – | – | 200 | – | – | inactive | inactive | –
7 | B[P@](=O)(OC[C@H]1O[C@@H](n2cc(OC)c(=O)[nH]c2=O)[C@H](O)[C@@H]1O)OP(=O)(O)OP(=O)(O)OC[C@H]1O[C@@H](n2cc(OC)c(=O)[nH]c2=O)[C@H](O)[C@@H]1O | – | – | 2200 | – | – | inactive | inactive | –
8 | COc1cn([C@@H]2O[C@H](COP(=O)(O)OP(=O)(O)O)[C@@H](O)[C@H]2O)c(=O)[nH]c1=O | – | 714 | – | Active | Active | – | – | metabolised at 3 h [11]: 36%; Activity [13]: 49%
9 | O=c1ccn([C@@H]2O[C@H](COP(=O)(O)OP(=O)(O)S)[C@@H](O)[C@H]2O)c(=O)[nH]1 (stereo partly drawn) | – | – | – | – | – | – | – | EC50 (P2Y purinoceptor 6 [3]): 28 nM
